Compound activity as filed in PubChem.
This is a sample that favours compounds with a hit; in the whole collection about 2.5% have one here.
NPY1 pot ag = human NPY-Y1 potentiation or agonism, primary screen. NPY-Y1 expressing cells, potentiator/agonist activation. actives 0.37% (n = 220,000). activation, % at 3.6 µM; in the data active means activation above about 33%, passing the limit was not always enough;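 further: cells stimulated with NPY at EC10 then isoproterenol at EC100; 0% = low agonist plus stimulus and 100% = saturating agonist plus stimulus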
Target sequence (P25929 whole entry, looked up): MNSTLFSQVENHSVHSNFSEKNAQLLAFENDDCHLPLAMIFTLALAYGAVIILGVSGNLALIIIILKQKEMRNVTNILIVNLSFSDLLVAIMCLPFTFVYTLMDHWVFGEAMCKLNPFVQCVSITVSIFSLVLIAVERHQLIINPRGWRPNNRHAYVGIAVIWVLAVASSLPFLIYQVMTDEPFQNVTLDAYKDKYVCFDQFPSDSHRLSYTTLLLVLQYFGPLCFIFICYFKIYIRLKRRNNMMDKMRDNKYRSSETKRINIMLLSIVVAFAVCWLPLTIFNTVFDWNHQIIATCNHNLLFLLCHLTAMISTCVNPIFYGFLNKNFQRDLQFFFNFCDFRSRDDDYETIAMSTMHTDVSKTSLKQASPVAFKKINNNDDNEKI
NPY-Y1 antag = blocks the human neuropeptide Y Y1 receptor; HEK293-CNG Y1 cells, membrane potential fluorescence; NPY at EC95, then isoproterenol; actives 1% (n = 200,000); inhibition, % at 3.6 µM; AID 1040; P25929;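 active means inhibition above the campaign mean inhibition of all tested compounds plus 3 SD, cut at about 20% in these data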;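 further: 0% = DMSO wells given NPY plus isoproterenol and 100% = isoproterenol alone without NPY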
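Material: HEK293 cells co-expressing NPY Y1 receptor and cyclic-nucleotide gated channel. Timing: compound incubation 1 h at room temperature, readout 45 min post-stimulation. Signal: fluorescence, membrane potential probe.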
NPY-Y2 PAM-ag = human NPY-Y2 potentiation or agonism, primary screen. activation, % at 3.6 µM. AID 1359. cells expressing NPY-Y2, potentiator/agonist read-out. actives 0.45% (n = 220,000). P49146; in the data active means activation above about 27%;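 further: cells stimulated with NPY near EC25 plus isoproterenol at EC100; 0% = vehicle plus submaximal agonist and 100% = vehicle plus saturating agonist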
Insulin prom inh = TRM-6 insulin promoter activity inhibition; actives 0.9% (n = 130,000); TRM-6 cells, insulin promoter-eGFP reporter, imaging; reporter expression induced with tamoxifen; inhibition, % at 2 µM; AID 1273;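 active means inhibition above the mean plus 3 SD, with well images judged a real hit on visual review, cut at about 60% in these data, passing the limit was not always enough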
Insulin prom up = MIN6 insulin promoter up-regulation; actives 0.3% (n = 190,000); MIN6 insulin promoter-GFP reporter, high-content imaging; hits give high values; z-score at 5 µM;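 active means z-score above 3 at 5 µM with at least 500 cells counted in the well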
NPY Y2 blocker = blocks the human neuropeptide Y Y2 receptor. NPY-Y2 expressing cells, antagonist mode. actives 0.99% (n = 140,000). inhibition, % at 2.7 µM; in the data active means inhibition above about 17%;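 further: 0% = vehicle with agonist challenge and 100% = reference antagonist with challenge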
NPY-Y1 antag ct = antagonizes human NPY-Y1, counter-screen to NPY-Y2 antagonists | shares compounds with NPY Y2 blocker | actives 19% (n = 710) | cell-based NPY-Y1 antagonism counterscreen | inhibition, % at 3.6 µM | AID 1256; in the data active means inhibition above about 20%;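 further: cells challenged with NPY then isoproterenol with cAMP sensed through a CNG channel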
NPY2 antag conf = confirmation of human neuropeptide Y receptor Y2 antagonists; HEK293 NPY-Y2 CNG channel, membrane potential fluorescence; inhibition, % at 2.8 µM; shares compounds with NPY Y2 blocker; actives 32% (n = 710);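 active means mean inhibition of triplicate wells above the hit cutoff set in the primary screen, cut at about 17% in these data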;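 further: 0% = DMSO with NPY challenge and 100% = BIIE0246 high control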
* = called active by the depositor; . = not tested or not shown.

SMILES | NPY1 pot ag | NPY-Y1 antag | NPY-Y2 PAM-ag | Insulin prom inh | Insulin prom up | NPY Y2 blocker | NPY-Y1 antag ct | NPY2 antag conf
O=S(=O)(Nc1ccc(S(=O)(=O)N2CCCCCC2)cc1)c1cccs1 | 3.0 | 8.9 | 1.7 | 85.7* | . | 3.6 | . | .
Cc1ccc(C(C(=O)NC2CCCCC2)N(Cc2cccnc2)C(=O)C2COc3ccccc3O2)o1 (configuration not stated) | 7.8 | 6.6 | 1.8 | 15.4 | 0.12 | 24.9* | 3.3 | 8.1
Cc1ccc(C)c(NS(=O)(=O)c2cc(C(=O)Nc3ccccc3-c3ccccc3)ccc2C)c1 | 18.3 | 4.7 | -40.7 | -16.1 | -0.39 | 22.4* | 0.3 | 117.1*
O=C(COC(=O)c1c2c(nc3ccccc13)CCCCC2)NCc1ccc2c(c1)OCO2 | -21.1 | 16.6 | -19.5 | . | . | 24.9* | 22.5* | 13.9
CCC(C)N(C)C(=O)c1cc2ccccc2c(-c2ccccc2Cl)n1 (configuration not stated) | 3.0 | 0.0 | 0.6 | -60.0 | 0.21 | . | . | .
Cc1c(CCO)sc[n+]1CC(=O)OCCC12CC3CC(CC(C3)C1)C2 | 5.9 | -0.5 | 14.5 | 66.7* | 0.17 | 2.0 | . | .
Cc1nnc(-c2cnn(C)c2N)n1Cc1ccccc1 | 11.4 | -3.6 | -5.2 | 41.7 | . | -3.6 | . | .
CCCCn1c(O)c(/C=C/C=C/C=Nc2ccccc2)sc1=S | -9.2 | -4.3 | 6.8 | -225.0 | 4.72* | . | . | .
Cc1cccc(N2CCN(CC(=O)Nc3ccccc3[N+](=O)[O-])CC2)c1C | 14.7 | 8.8 | 2.8 | -46.4 | -0.09 | 38.5* | 10.2 | 10.9
Cc1ccc(-n2nc(C)c3cc(C(=O)O)sc32)cc1 | -3.2 | 7.8 | 2.4 | 33.3 | -0.41 | 4.6 | . | .
O=C(Cn1nnc(-c2ccncc2)n1)NCCc1ccccc1 | 20.2 | 4.4 | 2.0 | 0.0 | 1.04 | -1.2 | . | .
O=C(CSc1nc2ccccc2o1)c1ccc2c(c1)OCCO2 | -28.3 | 9.0 | -3.2 | -49.3 | -0.83 | 22.4* | 9.3 | 17.7*
N#CCOc1nc(N2CCOCC2)nc(N2CCOCC2)n1 | 6.5 | 3.8 | 6.3 | 24.3 | -0.83 | -0.8 | . | .
Cc1ccccc1NC(=O)c1ccc(NC(=O)C2CC(=O)OC23CCCCC3)cc1 (configuration not stated) | 26.5 | -9.6 | 11.6 | . | 1.4 | . | . | .
Nc1c(-c2n[nH]c(=S)n2-c2ccc(Cl)cc2Cl)cnn1-c1ccccc1 | -35.8 | . | -4.7 | . | -0.6 | . | . | .
O=C(O)c1cc(-c2ccccc2)n(-c2ccc(Cl)cc2)n1 | -18.7 | 2.8 | -3.1 | . | -0.65 | . | . | .
Cc1nn(Cc2ccccc2Cl)c(C)c1C(=O)NCCN1C(=O)S/C(=C\c2ccccc2)C1=O | 6.7 | -1.1 | 7.6 | -22.6 | 0.09 | 22.1* | 4.1 | 4.0
Cc1ccc(CSc2nnc(-c3cccc(S(=O)(=O)N4CCOCC4)c3)n2CC(C)C)cc1 | -23.5 | 7.2 | 3.5 | 17.5 | 0.29 | 17.9* | 10.0 | 6.5
Cc1ccc(N2C(=O)c3ccccc3C2C(=O)c2ccc(O)cc2O)cc1 (configuration not stated) | 15.7 | 1.0 | 7.0 | -30.8 | 0.23 | 0.2 | . | .
CCCCOc1ccc(/C=C/C(=O)NC2=Nc3ccccc3NC(C)=C2C(=O)OCC)cc1OC | -5.3 | 2.5 | -7.1 | . | -0.52 | . | . | .
Cc1ccc2oc(=O)n(CCCOc3ccccc3C)c2c1 | -28.5 | 17.5 | -6.9 | . | 0.27 | . | . | .
NNC(=O)c1cc2c(ccc3ccccc32)o1 | 4.9 | -1.9 | -3.6 | -30.8 | 1.19 | . | . | .
Cc1ccc(S(=O)(=O)NC(=O)Nc2cc(C(C)(C)C)on2)cc1 | 2.5 | . | 4.1 | . | . | . | . | .
CCC(C)C(NC(=O)C(CC(C)C)NC(=O)C(CO)NC(=O)C1CCC(=O)N1)C(=O)OC (configuration not stated) | -7.7 | -1.4 | -7.8 | . | -0.05 | . | . | .
Cc1ccc(NC(=S)NNC(=O)CSc2nc3ccccc3c(=O)n2-c2ccc(C)cc2)cc1 | 7.5 | 6.7 | 1.1 | -13.3 | -0.29 | 0.6 | . | .
Clc1ccc(C2=Nn3c(nnc3-c3n[nH]c4c3CCC4)SC2)cc1Cl | -14.7 | 13.6 | -29.7 | -25.9 | -1.66 | 66.6* | 10.6 | 17.9*
O=C(Nc1ccccc1)c1ccc(-c2ccc(Br)cc2)o1 | -42.9 | 13.8 | -50.7 | -206.2 | . | 29.2* | 10.3 | 12.9
O=C(Nc1cc(C(=O)N2CCCC2)ccc1N1CCCC1)c1ccccc1F | 44.3* | -8.0 | 39.4* | -114.3 | -0.66 | 1.7 | . | .
